Converted amounts (≈) assume the structure as drawn. The source made the active and inactive calls. No cut-off for these calls is given here.
How the values were obtained:
[1] = system: Trichophyton mentagrophytes; assay: Antifungal activity against Trichophyton mentagrophytes ATCC 9129 at pH 7 after 5 days in presence of 10% beef serum; assay type: functional; settings: Trichophyton mentagrophytes, ATCC 9129, 120 h; read-out: MIC
Method in brief: (§1)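 Agar-dilution MIC in Sabouraud dextrose agar at pH 5.6 or 7.0, with or without 10% beef serum. Plates were incubated at 28 °C for 5 days. MIC is the lowest concentration (µg/mL) giving 100% inhibition. Steps were 1 µg/mL up to 10, 2 µg/mL from 10–20, and 10 µg/mL from 20–100; 100 µg/mL was the top level, and no inhibition there is scored as >100.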

Candida albicans [2] = assay: Antifungal activity against Candida albicans ATCC 10231 at pH 5.6 after 5 days in presence of 10% beef serum; assay type: functional; settings: Candida albicans, ATCC 10231, 120 h; read-out: MIC
Mucor mucedo [3] = assay: Antifungal activity against Mucor mucedo ATCC 7941 at pH 7 after 20 h in absence of 10% beef serum; settings: ATCC 7941, 20 h
Aspergillus niger [4] = assay: Antifungal activity against Aspergillus niger ATCC 1004 at pH 5.6 after 5 days in presence of 10% beef serum; assay type: functional; settings: Aspergillus niger, ATCC 1004, 120 h; read-out: MIC; method in brief: as §1
Mucor mucedo [5] = assay: Antifungal activity against Mucor mucedo ATCC 7941 at pH 5.6 after 5 days in absence of 10% beef serum; assay type: functional; settings: Mucor mucedo, ATCC 7941, 120 h; read-out: MIC
Candida albicans [6] = assay: Antifungal activity against Candida albicans ATCC 10231 at pH 7 after 5 days in presence of 10% beef serum; assay type: functional; settings: Candida albicans, ATCC 10231, 120 h; read-out: MIC
Candida albicans [7] = assay: Antifungal activity against Candida albicans ATCC 10231 at pH 5.6 after 20 h in absence of 10% beef serum; settings: ATCC 10231, 20 h
Aspergillus niger [8] = assay: Antifungal activity against Aspergillus niger ATCC 1004 at pH 5.6 after 5 days in absence of 10% beef serum; assay type: functional; settings: Aspergillus niger, ATCC 1004, 120 h; read-out: MIC; method in brief: as §1
[9] = system: Trichophyton mentagrophytes; assay: Antifungal activity against Trichophyton mentagrophytes ATCC 9129 at pH 5.6 after 5 days in absence of 10% beef serum; assay type: functional; settings: Trichophyton mentagrophytes, ATCC 9129, 120 h; read-out: MIC; method in brief: as §1
[10] = system: Trichophyton mentagrophytes; assay: Antifungal activity against Trichophyton mentagrophytes ATCC 9129 at pH 5.6 after 5 days in presence of 10% beef serum; assay type: functional; settings: Trichophyton mentagrophytes, ATCC 9129, 120 h; read-out: MIC; method in brief: as §1
Mucor mucedo [11] = assay: Antifungal activity against Mucor mucedo ATCC 7941 at pH 7 after 20 h in presence of 10% beef serum; settings: ATCC 7941, 20 h
Mucor mucedo [12] = assay: Antifungal activity against Mucor mucedo ATCC 7941 at pH 5.6 after 20 h in presence of 10% beef serum; settings: ATCC 7941, 20 h
Aspergillus niger [13] = assay: Antifungal activity against Aspergillus niger ATCC 1004 at pH 7 after 5 days in presence of 10% beef serum; assay type: functional; settings: Aspergillus niger, ATCC 1004, 120 h; read-out: MIC; method in brief: as §1
Aspergillus niger [14] = assay: Antifungal activity against Aspergillus niger ATCC 1004 at pH 7 after 5 days in absence of 10% beef serum; assay type: functional; settings: Aspergillus niger, ATCC 1004, 120 h; read-out: MIC; method in brief: as §1
Candida albicans [15] = assay: Antifungal activity against Candida albicans ATCC 10231 at pH 7 after 20 h in absence of 10% beef serum; settings: ATCC 10231, 20 h
[16] = system: Trichophyton mentagrophytes; assay: Antifungal activity against Trichophyton mentagrophytes ATCC 9129 at pH 7 after 5 days in absence of 10% beef serum; assay type: functional; settings: Trichophyton mentagrophytes, ATCC 9129, 120 h; read-out: MIC; method in brief: as §1
[17] = system: Trichophyton mentagrophytes; assay: Antifungal activity against Trichophyton mentagrophytes ATCC 9129 at <100 ug/ml at pH 5.6 after 5 days in presence of 10% beef serum; assay type: functional, organism-based; method in brief: as §1
Candida albicans [18] = assay: Antifungal activity against Candida albicans ATCC 10231 at <100 ug/ml at pH 7 after 20 h in absence of 10% beef serum
[19] = system: Trichophyton mentagrophytes; assay: Antifungal activity against Trichophyton mentagrophytes ATCC 9129 at <100 ug/ml at pH 5.6 after 5 days in absence of 10% beef serum; assay type: functional, organism-based; method in brief: as §1
[20] = system: Trichophyton mentagrophytes; assay: Antifungal activity against Trichophyton mentagrophytes ATCC 9129 at <100 ug/ml at pH 7 after 5 days in absence of 10% beef serum; assay type: functional, organism-based; method in brief: as §1
Aspergillus niger [21] = assay: Antifungal activity against Aspergillus niger ATCC 1004 at <100 ug/ml at pH 7 after 5 days in presence of 10% beef serum; assay type: functional, organism-based; method in brief: as §1
Candida albicans [22] = assay: Antifungal activity against Candida albicans ATCC 10231 at <100 ug/ml at pH 5.6 after 20 h in presence of 10% beef serum
Aspergillus niger [23] = assay: Antifungal activity against Aspergillus niger ATCC 1004 at <100 ug/ml at pH 7 after 5 days in absence of 10% beef serum; assay type: functional, organism-based; method in brief: as §1
Mucor mucedo [24] = assay: Antifungal activity against Mucor mucedo ATCC 7941 at <100 ug/ml at pH 7 after 20 h in presence of 10% beef serum
Mucor mucedo [25] = assay: Antifungal activity against Mucor mucedo ATCC 7941 at <100 ug/ml at pH 7 after 20 h in absence of 10% beef serum
Candida albicans [26] = assay: Antifungal activity against Candida albicans ATCC 10231 at <100 ug/ml at pH 5.6 after 20 h in absence of 10% beef serum
Aspergillus niger [27] = assay: Antifungal activity against Aspergillus niger ATCC 1004 at <100 ug/ml at pH 5.6 after 5 days in presence of 10% beef serum; assay type: functional, organism-based; method in brief: as §1
Candida albicans [28] = assay: Antifungal activity against Candida albicans ATCC 10231 at <100 ug/ml at pH 7 after 20 h in presence of 10% beef serum
Mucor mucedo [29] = assay: Antifungal activity against Mucor mucedo ATCC 7941 at <100 ug/ml at pH 5.6 after 20 h in absence of 10% beef serum
Mucor mucedo [30] = assay: Antifungal activity against Mucor mucedo ATCC 7941 at <100 ug/ml at pH 5.6 after 20 h in presence of 10% beef serum
[31] = system: Trichophyton mentagrophytes; assay: Antifungal activity against Trichophyton mentagrophytes ATCC 9129 at <100 ug/ml at pH 7 after 5 days in presence of 10% beef serum; assay type: functional, organism-based; method in brief: as §1
Aspergillus niger [32] = assay: Antifungal activity against Aspergillus niger ATCC 1004 at <100 ug/ml at pH 5.6 after 5 days in absence of 10% beef serum; assay type: functional, organism-based; method in brief: as §1
Candida albicans [33] = assay: Antifungal activity against Candida albicans ATCC 10231 at pH 7 after 20 h in presence of 10% beef serum; settings: ATCC 10231, 20 h
Candida albicans [34] = assay: Antifungal activity against Candida albicans ATCC 10231 at pH 5.6 after 20 h in presence of 10% beef serum; settings: ATCC 10231, 20 h
Mucor mucedo [35] = assay: Antifungal activity against Mucor mucedo ATCC 7941 at pH 5.6 after 20 h in absence of 10% beef serum; settings: ATCC 7941, 20 h

Compound | inhibition [17] | inhibition (Candida albicans [18]) | inhibition [19] | inhibition [20] | inhibition (Aspergillus niger [21]) | inhibition (Candida albicans [22]) | inhibition (Aspergillus niger [23]) | inhibition (Mucor mucedo [24]) | inhibition (Mucor mucedo [25]) | inhibition (Candida albicans [26]) | inhibition (Aspergillus niger [27]) | inhibition (Candida albicans [28]) | inhibition (Mucor mucedo [29]) | inhibition (Mucor mucedo [30]) | inhibition [31] | inhibition (Aspergillus niger [32]) | also measured
COC(=O)[C@@H](F)[C@@H](Br)C(=O)OC (relative stereo) |  |  |  |  |  |  |  |  |  |  |  |  |  |  |  |  | MIC [1]: 5 µg/mL; MIC (Candida albicans [2]): 14 µg/mL; MIC (Mucor mucedo [3]): 8 µg/mL (≈ 32.9 µM); MIC (Aspergillus niger [4]): 20 µg/mL; MIC (Mucor mucedo [5]): 7 µg/mL (≈ 28.8 µM); MIC (Candida albicans [6]): 30 µg/mL; MIC (Candida albicans [7]): 9 µg/mL (≈ 37 µM); MIC (Aspergillus niger [8]): 20 µg/mL (≈ 82.3 µM); MIC [9]: < 1 µg/mL; MIC [10]: 2 µg/mL; MIC (Mucor mucedo [11]): 12 µg/mL; MIC (Mucor mucedo [12]): 8 µg/mL; MIC (Aspergillus niger [13]): 40 µg/mL; MIC (Aspergillus niger [14]): 40 µg/mL (≈ 165 µM); MIC (Candida albicans [15]): 20 µg/mL (≈ 82.3 µM); MIC [16]: 2 µg/mL (≈ 8.23 µM)
CCCCCCOC(=O)/C=C/C(=O)OCCCCCC | inactive | inactive | inactive | inactive | inactive | inactive | inactive | inactive | inactive | inactive | inactive | inactive | inactive | inactive | inactive | inactive | 
O=c1[nH]cc(F)c(=O)[nH]1 | inactive | inactive | inactive | inactive | inactive | inactive | inactive | inactive | inactive | inactive | inactive | inactive | inactive | inactive | inactive | inactive | 
CCCCCCOC(=O)[C@H](F)[C@@H](Br)C(=O)OCCCCCC (relative stereo) | inactive | inactive | inactive | inactive | inactive | inactive | inactive | inactive | inactive | inactive | inactive | inactive | inactive | inactive | inactive | inactive | 
CCCCCCOC(=O)[C@@H](F)[C@@H](Br)C(=O)OCCCCCC (relative stereo) | inactive | inactive | inactive | inactive | inactive | inactive | inactive | inactive | inactive | inactive | inactive | inactive | inactive | inactive | inactive | inactive | 
Nc1nc(=O)[nH]cc1F [FLUCYTOSINE] | inactive |  | inactive | inactive |  |  |  | inactive | inactive |  |  |  | inactive | inactive | inactive |  | MIC (Candida albicans [33]): 14 µg/mL; MIC (Aspergillus niger [4]): 8 µg/mL; MIC (Candida albicans [7]): 9 µg/mL (≈ 69.7 µM); MIC (Aspergillus niger [8]): 9 µg/mL (≈ 69.7 µM); MIC (Aspergillus niger [13]): 10 µg/mL; MIC (Aspergillus niger [14]): 7 µg/mL (≈ 54.2 µM); MIC (Candida albicans [15]): 9 µg/mL (≈ 69.7 µM); MIC (Candida albicans [34]): 14 µg/mL
COC(=O)/C=C/CC(=O)OC | inactive | inactive | inactive | inactive | inactive | inactive | inactive | inactive | inactive | inactive | inactive | inactive | inactive | inactive | inactive | inactive | 
COC(=O)C(Br)C(C)F (stereo unspecified) | inactive | inactive | inactive | inactive | inactive | inactive | inactive | inactive | inactive | inactive | inactive | inactive | inactive | inactive | inactive | inactive | 
CCCCCCOC(=O)/C=C\C(=O)OCCCCCC | inactive | inactive | inactive | inactive | inactive | inactive | inactive | inactive | inactive | inactive | inactive | inactive | inactive | inactive | inactive | inactive | 
COC(=O)/C=C(\Br)C(=O)OC |  |  |  |  |  |  |  |  |  |  |  |  |  |  |  |  | MIC [1]: 9 µg/mL; MIC (Candida albicans [33]): 20 µg/mL; MIC (Mucor mucedo [3]): 5 µg/mL (≈ 22.4 µM); MIC (Aspergillus niger [4]): 16 µg/mL; MIC (Candida albicans [7]): 12 µg/mL (≈ 53.8 µM); MIC (Aspergillus niger [8]): 14 µg/mL (≈ 62.8 µM); MIC [9]: < 1 µg/mL; MIC [10]: 3 µg/mL; MIC (Mucor mucedo [11]): 14 µg/mL; MIC (Mucor mucedo [12]): 4 µg/mL; MIC (Aspergillus niger [13]): 20 µg/mL; MIC (Aspergillus niger [14]): 18 µg/mL (≈ 80.7 µM); MIC (Candida albicans [15]): 18 µg/mL (≈ 80.7 µM); MIC (Mucor mucedo [35]): 3 µg/mL (≈ 13.5 µM); MIC [16]: 3 µg/mL (≈ 13.5 µM); MIC (Candida albicans [34]): 14 µg/mL
COC(=O)C#CC(=O)OC | inactive | inactive |  | inactive | inactive | inactive | inactive | inactive |  | inactive | inactive | inactive |  |  | inactive | inactive | MIC (Mucor mucedo [3]): 70 µg/mL (≈ 493 µM); MIC [9]: 40 µg/mL (≈ 281 µM); MIC (Mucor mucedo [12]): 30 µg/mL; MIC (Mucor mucedo [35]): 8 µg/mL (≈ 56.3 µM)
